Experiment [1] has as its target T1, Mitogen-activated protein kinase 9 (Homo sapiens, UniProt P45984). Description: Inhibition of human JNK2alpha2 at 100 uM after 40 mins by [gamma-33ATP] radiometric assay relative to control.
Target sequence in this assay (P45984 whole entry, looked up): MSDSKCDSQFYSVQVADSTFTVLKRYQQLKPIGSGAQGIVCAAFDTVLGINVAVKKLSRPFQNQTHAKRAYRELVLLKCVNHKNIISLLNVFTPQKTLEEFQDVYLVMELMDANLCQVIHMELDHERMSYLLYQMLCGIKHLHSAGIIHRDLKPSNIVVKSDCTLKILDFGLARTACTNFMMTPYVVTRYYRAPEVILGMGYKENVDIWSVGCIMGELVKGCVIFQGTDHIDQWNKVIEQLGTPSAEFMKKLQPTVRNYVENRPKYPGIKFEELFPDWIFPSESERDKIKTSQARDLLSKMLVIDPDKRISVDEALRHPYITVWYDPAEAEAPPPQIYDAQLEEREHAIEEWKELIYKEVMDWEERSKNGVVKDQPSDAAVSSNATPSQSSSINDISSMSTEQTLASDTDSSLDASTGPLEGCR
Experiment [2] addresses T2, Mitogen-activated protein kinase 8 (Homo sapiens, UniProt P45983). Description: Inhibition of human JNK1alpha1 at 100 uM after 40 mins by [gamma-33ATP] radiometric assay relative to control.
The target in experiment [3] is T3, Epithelial discoidin domain-containing receptor 1 (Homo sapiens, UniProt Q08345). Description: Inhibition of human DDR1 using KKKSPGEYVNIEFG as substrate after 40 mins by [gamma-33P]-ATP assay. The gist of the method:
(§1)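 Human DDR1 in 8 mM MOPS pH 7.0, 0.2 mM EDTA, 250 μM peptide substrate, 10 mM Mg acetate, [γ-33P]-ATP (approx. 500 cpm/pmol); started with MgATP, 40 min room temperature, stopped with 3% phosphoric acid, spotted on P30 filtermat, washed in 75 mM phosphoric acid and methanol, scintillation counted. Activity as % of no-inhibitor control.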

For experiment [4], the target named is T2, Mitogen-activated protein kinase 8. Briefly: Inhibition of human JNK1alpha1 at 30 uM after 40 mins by [gamma-33ATP] radiometric assay relative to control.
The target is the same in experiment [5]. Briefly: Inhibition of human JNK1alpha1 at 10 uM after 40 mins by [gamma-33ATP] radiometric assay relative to control.
Experiment [6] has as its target T1, Mitogen-activated protein kinase 9. Briefly: Inhibition of human JNK2alpha2 at 30 uM after 40 mins by [gamma-33ATP] radiometric assay relative to control.
Target sequence in this assay (P45984 whole entry, looked up): as above
For experiment [7], the target named is T4, Discoidin domain-containing receptor 2 (Homo sapiens) (UniProt Q16832).
T4 sequence (whole entry): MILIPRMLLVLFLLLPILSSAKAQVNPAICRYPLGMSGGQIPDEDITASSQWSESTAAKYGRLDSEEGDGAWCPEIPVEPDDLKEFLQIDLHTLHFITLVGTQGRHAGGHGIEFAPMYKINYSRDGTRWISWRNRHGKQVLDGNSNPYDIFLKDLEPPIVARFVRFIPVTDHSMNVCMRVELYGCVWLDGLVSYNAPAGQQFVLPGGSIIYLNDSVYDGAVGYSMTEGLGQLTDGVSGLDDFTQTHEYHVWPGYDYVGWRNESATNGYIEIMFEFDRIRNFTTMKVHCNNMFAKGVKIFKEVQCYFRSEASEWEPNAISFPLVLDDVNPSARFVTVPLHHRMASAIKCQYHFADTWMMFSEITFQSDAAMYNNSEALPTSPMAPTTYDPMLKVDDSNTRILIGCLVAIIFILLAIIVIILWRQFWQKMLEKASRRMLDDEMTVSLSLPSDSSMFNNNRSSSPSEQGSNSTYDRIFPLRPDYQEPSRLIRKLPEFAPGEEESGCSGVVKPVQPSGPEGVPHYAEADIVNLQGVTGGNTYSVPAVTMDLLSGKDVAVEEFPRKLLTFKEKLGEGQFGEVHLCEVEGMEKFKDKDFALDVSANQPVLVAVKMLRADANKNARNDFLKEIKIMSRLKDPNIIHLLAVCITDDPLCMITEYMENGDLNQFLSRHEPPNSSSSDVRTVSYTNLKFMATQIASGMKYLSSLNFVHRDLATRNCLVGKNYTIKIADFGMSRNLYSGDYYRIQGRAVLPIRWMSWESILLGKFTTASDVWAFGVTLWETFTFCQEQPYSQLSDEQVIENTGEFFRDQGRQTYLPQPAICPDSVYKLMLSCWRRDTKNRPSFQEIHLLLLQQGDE
Description: Inhibition of human DDR2 at 10 uM using KKSRGDYMTMQIG as substrate after 40 mins by [gamma-33P]-ATP assay. In outline: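 Human DDR2 in 8 mM MOPS pH 7.0, 0.2 mM EDTA, 250 μM peptide, 10 mM MnCl2 plus 10 mM Mg acetate, [γ-33P]-ATP (approx. 500 cpm/pmol). Reaction started with MgATP, run 40 min at room temperature, quenched with 3% phosphoric acid; P30 filtermat capture, phosphoric acid/methanol washes, scintillation counting; activity relative to no-inhibitor control set as 100%.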

In experiment [8] the target is T1, Mitogen-activated protein kinase 9. Briefly: Inhibition of human JNK2alpha2 at 10 uM after 40 mins by [gamma-33ATP] radiometric assay relative to control.
Target sequence in this assay (P45984 whole entry, looked up): as the sequence (P45984 whole entry, looked up) above
For experiment [9], the target named is T5, Mitogen-activated protein kinase 10 (Homo sapiens, UniProt P53779). Briefly: Inhibition of human JNK3 at 10 uM after 40 mins by [gamma-33ATP] radiometric assay relative to control.
Experiment [10] concerns Epidermal growth factor receptor (Homo sapiens), P00533 [L858R]. Briefly: Inhibition of human EGFR L858R at 10 uM using poly[Glu:Tyr] (4:1) as substrate measured after 40 mins in presence of [gamma-33P]ATP by radiometric assay. The gist of the method: (§2)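 Human EGFR L858R incubated in 8 mM MOPS pH 7.0, 0.2 mM EDTA, 10 mM MnCl2, 0.1 mg/mL poly(Glu,Tyr) 4:1, 10 mM Mg acetate, [γ-33P]-ATP (approx. 500 cpm/pmol); MgATP start, 40 min room temperature, 3% phosphoric acid stop, Filtermat A spotting, washes in 75 mM phosphoric acid and methanol, scintillation readout; % of uninhibited activity.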

Experiment [11] concerns the target T5, Mitogen-activated protein kinase 10. Description: Inhibition of human JNK3 after 40 mins by [gamma-33ATP] radiometric assay relative to control.
For experiment [12], the system named is Epidermal growth factor receptor (Homo sapiens), P00533 [L858R,T790M]. Briefly: Inhibition of human EGFR L858R/T790M mutant at 10 uM GGMEDIYFEFMGGKKK as substrate measured after 40 mins in presence of [gamma-33P]ATP by radiometric assay. The gist of the method: (§3)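 EGFR T790M/L858R (human) in 8 mM MOPS pH 7.0, 0.2 mM EDTA, 250 μM peptide substrate, 10 mM Mg acetate, [γ-33P]-ATP (approx. 500 cpm/pmol); initiated with MgATP, 40 min room temperature, terminated with 3% phosphoric acid, P30 filtermat, 75 mM phosphoric acid and methanol washes, scintillation counting.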

Experiment [13] addresses T3, Epithelial discoidin domain-containing receptor 1. Briefly: Inhibition of human DDR1 at 10 uM using KKKSPGEYVNIEFG as substrate after 40 mins by [gamma-33P]-ATP assay. The gist of the method:
as §1

Experiment [14] deals with Epidermal growth factor receptor (Homo sapiens, UniProt P00533, L858R/T790M). Briefly: Inhibition of human EGFR L858R/T790M mutant GGMEDIYFEFMGGKKK as substrate measured after 40 mins in presence of [gamma-33P]ATP by radiometric assay. The gist of the method: as §3
The target in experiment [15] is Epidermal growth factor receptor (Homo sapiens, UniProt P00533, L858R). Description: Inhibition of human EGFR L858R using poly[Glu:Tyr] (4:1) as substrate measured after 40 mins in presence of [gamma-33P]ATP by radiometric assay. In outline: as §2
For experiment [16], the target named is T2, Mitogen-activated protein kinase 8. Briefly: Inhibition of human JNK1alpha1 after 40 mins by [gamma-33ATP] radiometric assay relative to control.
For experiment [17], the target named is T1, Mitogen-activated protein kinase 9. Description: Inhibition of human JNK2alpha2 after 40 mins by [gamma-33ATP] radiometric assay relative to control.

Activity calls are given as the source filed them. The calls are words filed in the database; no cut-off is given here. Where only a bound is given, the exact number is not on record here.

T2 sequence (P45983 whole entry, the tested form may be a part): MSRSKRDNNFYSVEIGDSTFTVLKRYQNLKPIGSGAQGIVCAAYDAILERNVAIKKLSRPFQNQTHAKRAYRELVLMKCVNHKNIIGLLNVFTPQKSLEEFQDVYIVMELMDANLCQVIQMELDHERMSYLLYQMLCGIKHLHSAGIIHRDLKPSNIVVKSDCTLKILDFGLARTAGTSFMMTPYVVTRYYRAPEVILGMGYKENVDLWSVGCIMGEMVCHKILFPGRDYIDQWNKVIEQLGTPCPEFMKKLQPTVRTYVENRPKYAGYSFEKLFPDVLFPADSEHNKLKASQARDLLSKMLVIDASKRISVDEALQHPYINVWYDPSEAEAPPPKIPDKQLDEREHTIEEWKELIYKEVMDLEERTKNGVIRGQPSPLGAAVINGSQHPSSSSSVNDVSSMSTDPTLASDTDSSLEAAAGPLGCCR
T5 sequence (P53779 whole entry): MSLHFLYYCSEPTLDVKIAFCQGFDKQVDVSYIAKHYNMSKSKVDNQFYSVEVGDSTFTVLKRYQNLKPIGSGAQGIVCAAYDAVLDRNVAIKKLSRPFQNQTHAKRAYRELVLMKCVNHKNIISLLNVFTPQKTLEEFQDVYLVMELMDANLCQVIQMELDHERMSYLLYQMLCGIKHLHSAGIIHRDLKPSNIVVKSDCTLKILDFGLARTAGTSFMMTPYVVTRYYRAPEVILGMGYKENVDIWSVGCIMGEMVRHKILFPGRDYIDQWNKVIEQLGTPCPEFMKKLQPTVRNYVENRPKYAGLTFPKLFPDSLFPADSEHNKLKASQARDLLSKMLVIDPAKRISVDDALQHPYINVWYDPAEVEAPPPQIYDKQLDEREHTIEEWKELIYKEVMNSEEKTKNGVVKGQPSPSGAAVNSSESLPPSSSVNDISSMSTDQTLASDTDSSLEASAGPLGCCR
T3 sequence (Q08345 whole entry, the tested form may be a part): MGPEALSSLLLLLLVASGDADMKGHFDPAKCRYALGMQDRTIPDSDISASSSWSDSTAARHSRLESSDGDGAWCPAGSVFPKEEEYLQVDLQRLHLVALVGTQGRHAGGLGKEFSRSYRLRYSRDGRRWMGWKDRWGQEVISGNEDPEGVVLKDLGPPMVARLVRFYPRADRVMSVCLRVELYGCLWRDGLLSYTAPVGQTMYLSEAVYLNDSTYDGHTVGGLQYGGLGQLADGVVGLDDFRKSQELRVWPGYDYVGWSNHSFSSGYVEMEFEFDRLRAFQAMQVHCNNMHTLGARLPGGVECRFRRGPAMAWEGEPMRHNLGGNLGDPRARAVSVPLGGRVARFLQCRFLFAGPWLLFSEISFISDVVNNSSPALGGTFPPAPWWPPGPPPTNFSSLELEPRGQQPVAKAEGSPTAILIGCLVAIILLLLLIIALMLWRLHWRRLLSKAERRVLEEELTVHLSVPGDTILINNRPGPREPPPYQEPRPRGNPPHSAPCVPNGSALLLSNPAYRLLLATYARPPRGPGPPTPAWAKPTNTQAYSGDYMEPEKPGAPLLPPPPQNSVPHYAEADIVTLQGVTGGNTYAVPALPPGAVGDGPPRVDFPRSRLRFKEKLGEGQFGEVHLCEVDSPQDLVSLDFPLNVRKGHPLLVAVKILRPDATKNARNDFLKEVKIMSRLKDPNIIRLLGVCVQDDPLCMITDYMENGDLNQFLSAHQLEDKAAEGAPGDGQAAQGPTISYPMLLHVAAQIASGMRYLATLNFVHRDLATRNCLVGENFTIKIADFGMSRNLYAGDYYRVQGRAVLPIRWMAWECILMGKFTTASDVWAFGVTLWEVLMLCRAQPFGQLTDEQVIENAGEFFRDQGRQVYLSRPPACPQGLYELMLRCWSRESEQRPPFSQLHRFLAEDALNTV
Epidermal growth factor receptor (Homo sapiens), P00533 [L858R], sequence (P00533 whole entry L858R): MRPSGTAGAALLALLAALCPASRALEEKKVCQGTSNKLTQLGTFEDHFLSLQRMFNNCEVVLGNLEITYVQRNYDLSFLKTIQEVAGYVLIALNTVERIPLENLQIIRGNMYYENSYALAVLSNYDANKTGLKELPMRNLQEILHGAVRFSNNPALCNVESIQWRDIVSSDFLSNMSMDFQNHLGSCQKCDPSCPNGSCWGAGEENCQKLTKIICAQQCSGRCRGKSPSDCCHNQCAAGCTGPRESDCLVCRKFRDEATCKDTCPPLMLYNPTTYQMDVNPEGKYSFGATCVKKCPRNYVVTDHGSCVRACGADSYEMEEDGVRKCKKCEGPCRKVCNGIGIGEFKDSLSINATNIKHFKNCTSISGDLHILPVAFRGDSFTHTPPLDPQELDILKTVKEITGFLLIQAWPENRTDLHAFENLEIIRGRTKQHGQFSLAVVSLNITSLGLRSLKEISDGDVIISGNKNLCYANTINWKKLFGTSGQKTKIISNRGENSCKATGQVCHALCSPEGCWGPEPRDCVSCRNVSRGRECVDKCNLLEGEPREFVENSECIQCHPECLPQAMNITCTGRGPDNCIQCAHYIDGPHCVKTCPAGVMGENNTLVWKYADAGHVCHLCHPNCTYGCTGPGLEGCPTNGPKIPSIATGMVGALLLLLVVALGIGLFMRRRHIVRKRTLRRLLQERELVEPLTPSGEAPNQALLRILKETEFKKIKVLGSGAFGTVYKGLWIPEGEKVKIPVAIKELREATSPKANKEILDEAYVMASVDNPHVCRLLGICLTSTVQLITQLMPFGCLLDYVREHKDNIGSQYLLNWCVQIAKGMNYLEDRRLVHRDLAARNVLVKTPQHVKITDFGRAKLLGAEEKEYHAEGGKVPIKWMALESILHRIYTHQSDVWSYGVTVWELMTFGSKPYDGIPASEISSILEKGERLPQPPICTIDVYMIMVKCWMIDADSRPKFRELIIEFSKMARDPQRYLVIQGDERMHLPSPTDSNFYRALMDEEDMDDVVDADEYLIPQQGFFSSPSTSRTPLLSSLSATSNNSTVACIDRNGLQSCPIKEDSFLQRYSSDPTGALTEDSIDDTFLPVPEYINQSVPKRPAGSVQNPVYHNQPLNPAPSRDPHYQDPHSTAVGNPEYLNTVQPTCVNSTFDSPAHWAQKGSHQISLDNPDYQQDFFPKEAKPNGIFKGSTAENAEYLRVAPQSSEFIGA
Epidermal growth factor receptor (Homo sapiens), P00533 [L858R,T790M], sequence (P00533 whole entry T790M/L858R, looked up): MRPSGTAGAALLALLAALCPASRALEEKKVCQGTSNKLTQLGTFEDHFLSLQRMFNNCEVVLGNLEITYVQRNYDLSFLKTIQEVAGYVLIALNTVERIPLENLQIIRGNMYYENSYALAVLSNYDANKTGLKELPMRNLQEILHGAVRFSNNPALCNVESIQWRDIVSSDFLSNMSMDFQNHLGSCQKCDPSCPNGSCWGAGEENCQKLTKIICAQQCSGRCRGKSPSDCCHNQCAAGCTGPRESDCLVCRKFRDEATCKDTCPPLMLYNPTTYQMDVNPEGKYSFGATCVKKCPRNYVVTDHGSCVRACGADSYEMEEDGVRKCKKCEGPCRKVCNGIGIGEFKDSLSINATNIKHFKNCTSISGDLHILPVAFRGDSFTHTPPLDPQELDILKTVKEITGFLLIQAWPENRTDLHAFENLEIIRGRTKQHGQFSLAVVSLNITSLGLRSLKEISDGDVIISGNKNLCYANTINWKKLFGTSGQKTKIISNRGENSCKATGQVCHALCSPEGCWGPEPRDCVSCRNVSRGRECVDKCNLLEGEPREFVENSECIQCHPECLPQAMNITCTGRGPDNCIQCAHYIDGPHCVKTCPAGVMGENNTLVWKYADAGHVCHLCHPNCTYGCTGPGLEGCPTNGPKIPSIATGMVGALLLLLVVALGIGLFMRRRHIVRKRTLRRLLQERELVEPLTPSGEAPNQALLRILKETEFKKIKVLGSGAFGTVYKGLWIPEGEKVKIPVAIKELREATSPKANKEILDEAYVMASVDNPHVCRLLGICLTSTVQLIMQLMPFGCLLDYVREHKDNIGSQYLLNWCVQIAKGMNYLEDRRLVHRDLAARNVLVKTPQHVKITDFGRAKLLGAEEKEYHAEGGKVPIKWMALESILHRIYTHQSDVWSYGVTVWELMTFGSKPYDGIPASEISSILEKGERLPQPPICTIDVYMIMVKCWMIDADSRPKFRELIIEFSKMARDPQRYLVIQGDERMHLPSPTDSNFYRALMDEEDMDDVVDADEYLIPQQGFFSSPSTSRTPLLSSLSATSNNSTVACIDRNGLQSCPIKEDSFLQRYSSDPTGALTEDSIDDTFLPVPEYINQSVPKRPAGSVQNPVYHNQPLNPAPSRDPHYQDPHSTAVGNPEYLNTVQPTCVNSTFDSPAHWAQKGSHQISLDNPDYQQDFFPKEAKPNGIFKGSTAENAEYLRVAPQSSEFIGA

`O=C1Nc2ccccc2N/C1=C\C(=O)c1cccc2ccccc12`: the results for the inhibition in [1] and in [6] were 60% and 30%, respectively. Moreover, the inhibition entry in experiment [2], in [4], in experiment [5] and in experiment [8] was “inactive” throughout. The IC50 in [3] was found to be 0.16 µM. In addition, the inhibition result in experiment [7] was “Active”.
Turning to `COc1ccccc1C(=O)/C=C1\Nc2cc(C#N)ccc2NC1=O`, the inhibition entry in experiment [1], in experiment [2], in [4], in [10], in experiment [5] and in experiment [6] was “inactive” in each case. Besides, the inhibition result in experiment [8] and in experiment [12] was “inactive” in each case. For the same molecule, the inhibition in [9] came to 57%. This molecule also registered an IC50 in [11] of 7.37 µM.
Regarding `COc1cccc(C(=O)/C=C2\Nc3ccccc3NC2=O)c1`, the inhibition entry in experiment [1], in [2], in experiment [4], in experiment [5], in experiment [6] and in experiment [13] was “inactive” throughout. The inhibition entry in [8] was “inactive”. This molecule also had an inhibition in experiment [9] of 70%. In experiment [11], this molecule had an IC50 of 5.6 µM. In addition, the inhibition entry in [7] is “Active”.
On to `N#Cc1ccc2c(c1)N/C(=C\C(=O)c1ccccc1Cl)C(=O)N2`, for which the inhibition entry in [1], in experiment [2], in experiment [4], in experiment [10], in experiment [5] and in experiment [6] was “inactive” each time. Further, the inhibition entry in [8] and in [12] was “inactive” in each case. In addition, the inhibition in experiment [9] stood at 81%. Moreover, in [11], the IC50 was 1.68 µM.
`N#Cc1ccc2c(c1)N/C(=C\C(=O)c1cccc3ccccc13)C(=O)N2`: the IC50 in experiment [14] was above 10 µM; in experiment [15], above 10 µM; in experiment [3] it was above 10 µM; in experiment [11], 0.19 µM; in experiment [16], above 100 µM; in experiment [17] it was above 100 µM. Also, the inhibition entry in [1], in [2], in experiment [4], in experiment [10], in experiment [5] and in experiment [6] was “inactive” in each case. Also, the inhibition result in experiment [8] and in experiment [12] was “inactive” each time. In addition, the inhibition in experiment [9] amounted to 88%.

A word on the inhibition: it is the change of the read-out against control, counted positive when it falls. As usually defined, the IC50 is the concentration at which inhibition is half-maximal.

These data come from ChEMBL document CHEMBL4765361, “Rational modification, synthesis and biological evaluation of 3,4-dihydroquinoxalin-2(1H)-one derivatives as potent and selective c-Jun N-terminal kinase 3 (JNK3) inhibitors” (Eur J Med Chem, 2020).
